Experimental data published in ChEMBL document CHEMBL1153929, “Exploration and synthesis of curcumin analogues with improved structural stability both in vitro and in vivo as cytotoxic agents” (Bioorg Med Chem, 2009).

Legend:
BGC-823 = assay: Cytotoxicity against human BGC823 cells after 72 hrs by MTT assay; type: functional, cell-based; conditions: BGC-823, 72 h
How it was run: (§1)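 Cells were plated at 5000 per well in 1640 medium with 5% heat-inactivated calf serum and penicillin/streptomycin, at 37 °C and 5% CO2. After 24 h, compounds in DMSO were added at final 100, 33.3, 11.1 and 3.7 µg/ml for 72 h. MTT (5 mg/ml in 0.9% NaCl) was then added for 3 h, the formazan dissolved in DMSO, and absorbance read at 570 nm.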

HL-60 (human) = assay: Cytotoxicity against human HL60 cells after 72 hrs by MTT assay; conditions: HL-60, 72 h
[1] = Hydrolytic stability assessed as compound degradation at 2 mg in sodium dihydrogen phosphate buffered 0.3% sodium carboxymethylcellulose solution at pH 7.4 after 45 hrs by HPLC; type: physicochemical; conditions: read-out: Activity
How it was run: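 2 mg of sample was vortexed into 1 ml of 0.3% (w/v) CMCNa solution in phosphate buffer at pH 7.4 and kept in the dark at 37 °C. HPLC peak areas were recorded. Degradation = (area at 0 h − area at end time) / area at 0 h × 100%.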

[2] = Tmax in healthy Sprague-Dawley rat at 500 mg/kg, po administered as single dose; type: ADME, organism-based; design: dose 500 mg/kg, route oral; conditions: in vivo
How it was run: (§2)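 Four rats per group, dosed once by oral gavage at 500 mg/kg, suspended with the aid of 1% CMCNa. Blood (0.5 ml) was taken from the orbital venous plexus at 0.083, 0.25, 0.5, 1, 2, 4 and 8 h. Plasma (200 µl) was extracted with ethyl acetate/chloroform and assayed by isocratic HPLC on an ODS2 column. Parameters came from non-compartmental analysis.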

[3] = Mean residence time (0 to infinity) in healthy Sprague-Dawley rat at 500 mg/kg, po administered as single dose; type: ADME, organism-based; design: dose 500 mg/kg, route oral; conditions: in vivo; how it was run: as §2
[4] = AUC (0 to t) in healthy Sprague-Dawley rat at 500 mg/kg, po administered as single dose; type: ADME, organism-based; design: dose 500 mg/kg, route oral; conditions: plasma; how it was run: as §2
[5] = Mean residence time (0 to t) in healthy Sprague-Dawley rat at 500 mg/kg, po administered as single dose; type: ADME, organism-based; design: dose 500 mg/kg, route oral; conditions: in vivo; how it was run: as §2
[6] = Metabolic stability in Sprague-Dawley rat plasma assessed as drug recovery at 0.8 ug/ml by RP-HPLC; type: ADME, cell-free; conditions: read-out: Stability
CNE = assay: Cytotoxicity against human CNE cells after 72 hrs by MTT assay; type: functional, cell-based; how it was run: as §1
[7] = Cmax in healthy Sprague-Dawley rat at 500 mg/kg, po administered as single dose; type: ADME, organism-based; design: dose 500 mg/kg, route oral; conditions: in vivo; how it was run: as §2
[8] = Cytotoxicity against human LS 174T cells after 72 hrs by MTT assay; type: functional, cell-based; conditions: LS174T; how it was run: as §1
[9] = Apparent oral clearance in healthy Sprague-Dawley rat at 500 mg/kg, po administered as single dose; type: ADME, organism-based; design: dose 500 mg/kg, route oral; conditions: in vivo; how it was run: as §2
[10] = Half life in healthy Sprague-Dawley rat at 500 mg/kg, po administered as single dose; type: ADME, organism-based; design: dose 500 mg/kg, route oral; conditions: in vivo; how it was run: as §2
[11] = Metabolic stability in Sprague-Dawley rat plasma assessed as drug recovery at 3.2 ug/ml by RP-HPLC; type: ADME, cell-free; conditions: read-out: Stability
[12] = Metabolic stability in Sprague-Dawley rat plasma assessed as drug recovery at 0.2 ug/ml by RP-HPLC; type: ADME, cell-free; conditions: read-out: Stability
[13] = AUC (0 to infinity) in healthy Sprague-Dawley rat at 500 mg/kg, po administered as single dose; type: ADME, organism-based; design: dose 500 mg/kg, route oral, time infinity; conditions: plasma; how it was run: as §2
PC-3 = assay: Cytotoxicity against human PC3 cells after 72 hrs by MTT assay; type: functional, cell-based; conditions: PC-3, 72 h; how it was run: as §1
KB (human) = assay: Cytotoxicity against human KB cells after 72 hrs by MTT assay
HeLa = assay: Cytotoxicity against human HeLa cells after 72 hrs by MTT assay; type: functional, cell-based; how it was run: as §1
[14] = Plasma concentration in healthy Sprague-Dawley rat at 500 mg/kg, po administered as single dose after 2 hrs; type: ADME, organism-based; design: dose 500 mg/kg, route oral; conditions: read-out: Drug uptake; how it was run: as §2
[15] = Metabolic stability in Sprague-Dawley rat plasma assessed as drug recovery at 0.05 ug/ml by RP-HPLC; type: ADME, cell-free; conditions: read-out: Stability
Liver = assay: Drug level in liver of patient with cancer at 3.6 g/day by HPLC; type: ADME, tissue-based; conditions: human, in vivo; read-out: Drug uptake
Blood [16] = assay: Drug level in peripheral blood of patient with cancer at 3.6 g/day by HPLC; type: ADME, tissue-based; conditions: human, read-out: Drug uptake
Blood [17] = assay: Drug level in portal blood of patient with cancer at 3.6 g/day by HPLC; type: ADME, tissue-based; conditions: human, read-out: Drug uptake
[18] = Chemical stability assessed as half life in pH 8 buffer containing 10% cyclodextrins; type: physicochemical
[19] = Chemical stability assessed as compound degradation in 0.1 M phosphate buffer at pH 7.2 within 30 mins; type: physicochemical; conditions: read-out: Activity
[20] = Drug level in bile of patient with cancer at 3.6 g/day by HPLC; type: ADME, tissue-based; conditions: human, in vivo; read-out: Drug uptake
[21] = Metabolic stability in Sprague-Dawley rat plasma assessed as drug recovery at 12.8 ug/ml by RP-HPLC; type: ADME, cell-free; conditions: read-out: Stability

| Structure (SMILES) | IC50 (BGC-823) [µM] | IC50 (HL-60 (human)) [µM] | degraded at 45 h [1] [%] | IC50 (CNE) [µM] | IC50 [8] [µM] | IC50 (PC-3) [µM] | IC50 (KB (human)) [µM] | IC50 (HeLa) [µM] | also measured |
| --- | --- | --- | --- | --- | --- | --- | --- | --- | --- |
| O=C(/C=C/c1ccc2ccccc2c1)/C=C/c1ccc2ccccc2c1 | 39.7 | 69.2 | 0 |  |  |  |  |  |  |
| COc1cc(/C=C/C(=O)/C=C/c2ccc(O)c(OC)c2)ccc1O |  |  | 0 | 6.8 | 3.7 |  |  |  | Tmax [2]: 1 h; MRT inf [3]: 8.48 h; AUC(0-t) [4]: 2960 ng·h/mL; MRT last [5]: 2.96 h; remaining at 0.8 ug/ml [6]: 98.3%; Cmax [7]: 822 ng/mL; CL/F [9]: 2090 mL/min/kg; half-life [10]: 5.96 h; remaining at 3.2 ug/ml [11]: 97.6%; remaining at 0.2 ug/ml [12]: 96.4%; AUC(0-inf) [13]: 4910 ng·h/mL |
| O=C1/C(=C/c2ccccc2Cl)CCC/C1=C\c1ccccc1Cl | 4.4 | 98.3 | 0 |  | 4.2 | 13.8 | 6.7 |  |  |
| O=C1/C(=C/c2ccccc2Br)CC/C1=C\c1ccccc1Br |  |  | 0 | 32.8 |  | 24.7 | 109 |  |  |
| Cc1ccc(C)c(/C=C/C(=O)/C=C/c2cc(C)ccc2C)c1 |  |  | 0 | 17.7 | 103 | 5.2 |  | 6.1 |  |
| COc1cccc(/C=C/C(=O)/C=C/c2cccc(OC)c2OC)c1OC | 24.4 | 4.5 | 0 |  | 48 |  | 24.3 |  |  |
| COc1cc(/C=C/C(=O)CC(=O)/C=C/c2ccc(O)c(OC)c2)ccc1O [CURCUMIN] | 16.7 | 11.6 | > 64 | 32.8 | 6.4 | 15 | 35.9 | 17.5 | Tmax [2]: 0.5 h; concentration at 2 h [14]: 40 ng/mL; MRT inf [3]: 22.7 h; AUC(0-t) [4]: 275 ng·h/mL; remaining at 0.05 ug/ml [15]: 97.7%; MRT last [5]: 3.44 h; concentration (Liver): 1300 nM; Cmax [7]: 91 ng/mL; concentration (Blood [16]): 1300 nM; concentration (Blood [17]): 1300 nM; half-life [18]: 10.5 h; degraded at 0.5 h [19]: 92%; concentration [20]: 1300 nM; half-life [10]: 2.41 h; remaining at 3.2 ug/ml [11]: 98.7%; remaining at 0.2 ug/ml [12]: 98.2%; AUC(0-inf) [13]: 672 ng·h/mL |
| CC(C)(C)c1ccc(/C=C/C(=O)/C=C/c2ccc(C(C)(C)C)cc2)cc1 |  |  | 0 | 89.8 |  | 12 |  | 21.8 |  |
| O=C1/C(=C/c2ccccc2F)CCC/C1=C\c1ccccc1F |  |  | 0 | 130 |  | 45.8 | 74.1 | 15.5 |  |
| O=C(/C=C/c1ccccc1Br)/C=C/c1ccccc1Br | 16.1 |  | 0 |  | 4 | 15.4 |  | 34.2 | Tmax [2]: 0.25 h; MRT inf [3]: 4.16 h; AUC(0-t) [4]: 12100 ng·h/mL; remaining at 12.8 ug/ml [21]: 95.2%; MRT last [5]: 2.49 h; Cmax [7]: 4100 ng/mL; CL/F [9]: 650 mL/min/kg; half-life [10]: 2.92 h; remaining at 3.2 ug/ml [11]: 97.1%; remaining at 0.2 ug/ml [12]: 96.5%; AUC(0-inf) [13]: 14900 ng·h/mL |
| COc1cc(/C=C2\CCC/C(=C\c3ccc(O)c(OC)c3)C2=O)ccc1O [CYCLOVALONE] |  |  | 0 | 17.6 | 4.6 |  | < 10.1 |  |  |
| O=C(/C=C/c1cccs1)/C=C/c1cccs1 |  |  | 0 | 154 | 79.5 | 10.3 | 123 | 6.2 |  |
| O=C(/C=C/c1ccc(Br)o1)/C=C/c1ccc(Br)o1 | 30.9 |  | 0 |  | 58.8 | 34.3 | 24.5 | 16.8 |  |
| CN(C)CCCOc1ccc(/C=C2\CC/C(=C\c3ccc(OCCCN(C)C)cc3)C2=O)cc1 |  |  | 0 | 2.4 |  |  | 3.3 |  |  |
| O=C1/C(=C/c2ccc(F)cc2)CCC/C1=C\c1ccc(F)cc1 | 87.3 | 58.1 | 0 | 77.9 | 7.4 |  | 150 |  |  |
